The source of these data is ChEMBL document CHEMBL5537213, “Cytotoxicity of phosphoramidate, bis-amidate and cycloSal prodrug metabolites against tumour and normal cells” (RSC Med Chem, 2024).

In data set [1] the test system is BXPC-3. As to the kind of experiment: Cytotoxicity against human BXPC-3 cells assessed as reduction in cell viability at 256 uM incubated for 72 hrs by CyQUANT assay. It is filed as functional, cell-based. In outline: (§1)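 BxPC3 (5 × 10^3/well) or primary C57BL/6 male mouse astrocytes (>90% GFAP-positive; 3 × 10^3/well) treated 24 h after plating for 72 h, 0.1% DMSO final. Stained 1 h at 37 °C with CyQUANT Direct nucleic acid stain plus background suppressor in HBSS; whole-well fluorescence imaged (Ex 488/Em 520 nm), normalised to control. At least three experiments, at least four replicates each.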

Data set [2] has as its system BXPC-3. Put plainly: Induction of apoptosis in human BXPC-3 cells assessed as increase in caspase 3/7 activation at 256 uM incubated for 72 hrs by laser scanning imaging analysis. In kind it is functional, cell-based. In outline: (§2)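 BxPC3 (5 × 10^3/well) or GL261-Luc (3 × 10^3/well) exposed 24 h post-plating for 72 h, 0.1% DMSO final. CellEvent caspase-3/7 green reagent 1 h at 37 °C; whole-well fluorescence imaged (Ex 488/Em 520 nm). Cells then fixed, permeabilised, blocked and stained with CellTag 700 (Ex 685/Em 720 nm); caspase signal normalised to cell number, expressed as fold over control. At least three experiments, at least four replicates each.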

Data set [3] concerns BXPC-3. As to the kind of experiment: Antiproliferative activity against human BXPC-3 cells assessed as reduction in cell index at 256 uM incubated for 72 hrs by xCELLigence real time cell analyser method. In kind it is functional, cell-based. In outline:
(§3)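 Cells seeded on E16 xCELLigence plates (BxPC3 5 × 10^3/well; GL261-Luc and primary astrocytes 3 × 10^3/well), treated after 24 h in supplemented DMEM with 0.1% DMSO final. Impedance cell index read hourly for 72 h, normalised to control (100% viability). At least three independent experiments, two replicates each; ANOVA with Dunnett's test.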

In data set [4] the test system is GL261. As to the kind of experiment: Induction of apoptosis in mouse GL261 cells transfected with luciferase gene assessed as increase in caspase 3/7 activation at 256 uM incubated for 72 hrs by laser scanning imaging analysis. In kind it is functional, cell-based. In outline:
as §2

Data set [5] concerns Astrocyte. As to the kind of experiment: Cytotoxicity against mouse astrocyte cells assessed as reduction in cell index at 256 uM incubated for 72 hrs by xCELLigence real time cell analyser method relative to control. It is filed as toxicity, cell-based. Also noted: scale not given: the % may be the effect or the level left. Put shortly:
as §3

The test system of data set [6] is Astrocyte. Put plainly: Cytotoxicity against mouse astrocyte cells assessed as reduction in cell viability at 256 uM incubated for 72 hrs by CyQUANT assay. It is filed as toxicity, cell-based. Put shortly:
as §1

For data set [7], the system named is GL261. As to the kind of experiment: Antiproliferative activity against mouse GL261 cells transfected with luciferase gene assessed as reduction in ATP release at 256 uM incubated for 72 hrs in presence of D-luciferin by luminescence based SpectraMax M5 microplate reader analysis. In kind it is functional, cell-based. Put shortly:
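Luciferase-expressing GL261-Luc seeded at 3 × 10^3/well in DMEM with 10% FBS; 24 h later exposed to compounds with 0.1% DMSO final for 72 h. Medium replaced by D-luciferin 150 μg mL-1 in complete medium, 15 min at 37 °C; luminescence read on plate reader, normalised to control. At least three experiments, at least four replicates each.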

Data set [8] deals with GL261. As to the kind of experiment: Antiproliferative activity against mouse GL261 cells transfected with luciferase gene assessed as reduction in cell index at 256 uM incubated for 72 hrs by xCELLigence real time cell analyser method. In kind it is functional, cell-based. Put shortly:
as §3

In data set [9] the test system is Astrocyte. Put plainly: Cytotoxicity against mouse astrocyte cells assessed as reduction in cell viability at 128 uM incubated for 72 hrs by CyQUANT assay. It is filed as toxicity, cell-based. In outline: (§4)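 BxPC3 (5 × 10^3/well) or primary astrocytes (3 × 10^3/well) were dosed 24 h after plating, in supplemented DMEM with 0.1% DMSO final, for 72 h. Stained 1 h at 37 °C with CyQUANT Direct nucleic acid stain plus background suppressor in HBSS. Whole-well fluorescence imaged (Ex 488/Em 520 nm) and normalised to control. ≥3 experiments, ≥4 replicates.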

Data set [10] relates to BXPC-3. As to the kind of experiment: Cytotoxicity against human BXPC-3 cells assessed as reduction in cell viability at 128 uM incubated for 72 hrs by CyQUANT assay relative to control. In kind it is functional. Put shortly:
as §4

The test system of data set [11] is BXPC-3. Put plainly: Antiproliferative activity against human BXPC-3 cells assessed as reduction in cell index at 128 uM incubated for 72 hrs by xCELLigence real time cell analyser method relative to control. It is filed as functional. Also noted: scale not given: the % may be the effect or the level left. Put shortly: (§5)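 Real-time impedance: cells seeded on E16 plates (BxPC3 5 × 10^3/well; GL261-Luc and primary astrocytes 3 × 10^3/well), treated after 24 h in DMEM/10% FBS with 0.1% DMSO final. Cell index read hourly for 72 h and normalised to control (100% viability). At least three independent experiments, duplicates each; mean ± S.D.; ANOVA with Dunnett's test.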

Data set [12] relates to GL261. Put plainly: Antiproliferative activity against mouse GL261 cells transfected with luciferase gene assessed as reduction in ATP release at 128 uM incubated for 72 hrs in presence of D-luciferin by luminescence based SpectraMax M5 microplate reader analysis. In kind it is functional. More on the design: scale not given: the % may be the effect or the level left. Put shortly:
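Luciferase-expressing GL261 cells were seeded at 3 × 10^3/well, then dosed 24 h later for 72 h in supplemented DMEM with 0.1% DMSO final. Medium was replaced with D-luciferin (150 µg/mL in complete medium) for 15 min at 37 °C, and luminescence was read on a plate reader and normalised to control. ≥3 experiments, ≥4 replicates.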

The subject of data set [13] is Astrocyte. Put plainly: Cytotoxicity against mouse astrocyte cells assessed as reduction in cell index at 128 uM measured after 4 hrs by xCELLigence real time cell analyser method. In kind it is toxicity, cell-based. In outline: as §5
Data set [14] concerns BXPC-3. Put plainly: Induction of apoptosis in human BXPC-3 cells assessed as fold increase in caspase 3/7 activation at 128 uM incubated for 72 hrs by laser scanning imaging analysis. It is filed as functional. Put shortly:
(§6)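 BxPC3 (5 × 10^3/well) or GL261-Luc (3 × 10^3/well) were dosed 24 h after seeding for 72 h (0.1% DMSO final). CellEvent caspase-3/7 reagent was added for 1 h at 37 °C and whole-well fluorescence imaged (Ex 488/Em 520 nm). Cells were then fixed, permeabilised, blocked and stained with CellTag 700 (Ex 685/Em 720 nm) for cell number. Signal per cell is given as fold over control. ≥3 experiments, ≥4 replicates.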

Data set [15] concerns GL261. Put plainly: Induction of apoptosis in mouse GL261 cells transfected with luciferase gene assessed as fold increase in caspase 3/7 activation at 128 uM incubated for 72 hrs by laser scanning imaging analysis. It is filed as functional. In outline:
as §2

For data set [16], the system named is Astrocyte. As to the kind of experiment: Cytotoxicity against mouse astrocyte cells assessed as reduction in cell index at 128 uM incubated for 72 hrs by xCELLigence real time cell analyser method relative to control. It is filed as toxicity, cell-based. Also noted: scale not given: the % may be the effect or the level left. Put shortly:
as §5

Data set [17] has as its system BXPC-3. Put plainly: Antiproliferative activity against human BXPC-3 cells assessed as reduction in cell index at 128 uM incubated for 72 hrs by xCELLigence real time cell analyser method. In kind it is functional, cell-based. Put shortly: as §5
The subject of data set [18] is BXPC-3. Put plainly: Cytotoxicity against human BXPC-3 cells assessed as reduction in cell viability at 128 uM incubated for 72 hrs by CyQUANT assay. In kind it is functional, cell-based. Put shortly: as §4
Data set [19] has as its system BXPC-3. Put plainly: Induction of apoptosis in human BXPC-3 cells assessed as increase in caspase 3/7 activation at 128 uM incubated for 72 hrs by laser scanning imaging analysis. It is filed as functional, cell-based. Put shortly:
as §6

The test system of data set [20] is GL261. As to the kind of experiment: Antiproliferative activity against mouse GL261 cells transfected with luciferase gene assessed as reduction in cell index at 128 uM incubated for 72 hrs by xCELLigence real time cell analyser method. In kind it is functional, cell-based. In outline: as §5
The subject of data set [21] is GL261. Put plainly: Induction of apoptosis in mouse GL261 cells transfected with luciferase gene assessed as increase in caspase 3/7 activation at 128 uM incubated for 72 hrs by laser scanning imaging analysis. It is filed as functional, cell-based. Put shortly:
as §6

Each structure is given as a SMILES string. Active and inactive are the calls of the source. No cut-off for these calls is given here.

In the case of `CC(C)OC(=O)[C@H](C)N`, the outcome with BXPC-3 [1], in the data set with BXPC-3 [2], in the data set on BXPC-3 [3], in the data set on GL261 [4], in the data set with GL261 [7] and in the data set with GL261 [8] was inactive. Also, the Activity with Astrocyte [5] came to 11%; in the data set on Astrocyte [6] it was 12%.

On to `C[C@H](N)C(=O)OCc1ccccc1`, for which the result with BXPC-3 [1], in the data set on BXPC-3 [2], in the data set with BXPC-3 [3], in the data set with GL261 [4], in the data set on GL261 [7] and in the data set on GL261 [8] was inactive. The Activity was 11% with Astrocyte [5] and 8% in the data set with Astrocyte [6].

As to `Oc1cccc2ccccc12` [1-NAPHTHOL], the Activity was 29% with Astrocyte [9]; 53% in the data set with BXPC-3 [10]; 51% with BXPC-3 [11]; 53% with GL261 [12]; “Toxic” with Astrocyte [13]. For the same compound, the “fold change (FC)” value is 2.2 with BXPC-3 [14] and 2 with GL261 [15].

`Oc1ccc2ccccc2c1` [BETANAPHTHOL]: the Activity is 29% in the data set on Astrocyte [9]; 90% in the data set on BXPC-3 [10]; 94% in the data set with BXPC-3 [11]; 39% in the data set with GL261 [12]; “Toxic” with Astrocyte [13]; 46% in the data set with Astrocyte [16]. The “fold change (FC)” value in the data set with BXPC-3 [14] is 8.1.

As for `Oc1ccccc1` [PHENOL], the outcome in the data set with BXPC-3 [17], with BXPC-3 [18], with BXPC-3 [19], in the data set on GL261 [12], in the data set on GL261 [20] and in the data set with GL261 [21] was inactive. Also, the Activity with Astrocyte [9] was determined as 8%; in the data set on Astrocyte [16] it was 11%.

Consider `OCc1ccccc1O` [SALICYL ALCOHOL], for which the outcome with BXPC-3 [17], with BXPC-3 [18], in the data set with BXPC-3 [19], in the data set on GL261 [12], in the data set with GL261 [20] and in the data set with GL261 [21] was inactive. In addition, the Activity in the data set on Astrocyte [9] was determined as 22%; with Astrocyte [16], 11%.
